Results published in ChEMBL document CHEMBL1125136, “Quinolone antibacterial agents substituted at the 7-position with spiroamines. Synthesis and structure-activity relationships” (1990).
≈ marks a conversion by molar mass, not a printed value.

Key:
[1] = system: Staphylococcus aureus; test: Evaluated for minimum inhibitory concentration against […] bacteria Staphylococcus aureus H228; format: functional
Method in brief: (§1)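 Broth microdilution MIC by standard technique. Values come from duplicate experiments and are stated as accurate to ±50%.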

[2] = system: Escherichia coli; test: Evaluated for minimum concentration needed to produce linear DNA at an intensity relative to oxolinic acid at 10 mg/mL. by gyrase mediated cleavage of DNA in Escherichia coli 560.; format: functional; conditions: read-out: MIC
[3] = system: Streptococcus pyogenes; test: Evaluated for minimum inhibitory concentration against gram-positive bacteria Streptococcus pyogenes C203
[4] = system: Klebsiella pneumoniae; test: Evaluated for minimum inhibitory concentration against gram-negative bacteria Klebsiella pneumoniae MGH-2; format: functional; method in brief: as §1
[5] = system: Escherichia coli; test: In vivo protective dose for mouse protection assay in Escherichia coli Vogel after peroral administration; format: functional; conditions: po, read-out: PD50
Method in brief: (§2)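 Female Charles River CD-1 mice were given an acute, lethal, systemic infection. A single dose of compound was given at the time of challenge, by the route stated in the line, with 16 animals per dose level. The read-out is the median protective dose (PD50, mg/kg). Per the footnote, values come from 16 animals per test, with a mean variation of ±34%.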

[6] = system: Escherichia coli; test: In vivo protective dose was determined in mouse protection assay in Escherichia coli Vogel after subcutaneous administration; format: functional; conditions: sc, read-out: PD50; method in brief: as §2
[7] = system: Pseudomonas aeruginosa; test: Evaluated for minimum inhibitory concentration against gram-negative bacteria Pseudomonas aeruginosa UI-18
[8] = system: Enterobacter cloacae; test: Evaluated for minimum inhibitory concentration against gram-negative bacteria Enterobacter cloacae HA 2646; format: functional
[9] = system: Staphylococcus aureus; test: Evaluated for minimum inhibitory concentration against […] bacteria Staphylococcus aureus UC-76; format: functional; method in brief: as §1
[10] = system: Pseudomonas; test: Evaluated for minimum inhibitory concentration against gram-negative bacteria Pseudomonas rettgeri H1771; format: functional; method in brief: as §1
[11] = system: Escherichia coli; test: Evaluated for minimum inhibitory concentration against gram-negative bacteria Escherichia coli Vogel; format: functional; method in brief: as §1
[12] = Evaluated for minimum inhibitory concentration against […] bacteria […] SV-1; format: functional; method in brief: as §1
[13] = system: Enterococcus faecalis; test: Evaluated for minimum inhibitory concentration against gram-positive bacteria Staphylococcus faecalis MGH-2
[14] = system: Escherichia coli; test: `Evaluated for minimum concentration needed to produce linear DNA at an intensity relative to oxolinic acid at 10 mg/mL. by gyrase mediated cleavage of DNA in Escherichia coli 560.; format: functional
Method in brief: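 DNA gyrase isolated from Escherichia coli. The read-out is the minimum drug concentration (μg/mL) that induces gyrase-mediated DNA cleavage, giving linear DNA at an intensity relative to oxolinic acid at 10 mg/mL.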

[15] = system: Pseudomonas aeruginosa; test: Evaluated for minimum inhibitory concentration against gram-negative bacteria Pseudomonas aeruginosa UI-18; format: functional; method in brief: as §1
[16] = system: Enterococcus faecalis; test: Evaluated for minimum inhibitory concentration against […] bacteria, Staphylococcus faecalis MGH-2; format: functional; method in brief: as §1
[17] = system: Streptococcus pneumoniae; test: In vivo protective dose was determined against Streptococcus pneumoniae SV-1 after peroral administration; conditions: po, read-out: PD50
[18] = system: Streptococcus pyogenes; test: In vivo protective dose was determined against Streptococcus pyogenes after subcutaneous administration; conditions: sc, read-out: PD50
[19] = system: Staphylococcus aureus; test: In vivo protective dose was determined against Staphylococcus aureus VC76 after peroral administration; format: functional; conditions: po, read-out: PD50; method in brief: as §2
[20] = system: Streptococcus pyogenes; test: In vivo protective dose was determined against Streptococcus pyogenes after peroral administration; conditions: po, read-out: PD50
[21] = system: Staphylococcus aureus; test: In vivo protective dose was determined against Staphylococcus aureus VC76. after subcutaneous administration; format: functional; conditions: sc, read-out: PD50; method in brief: as §2
[22] = system: Pseudomonas aeruginosa; test: In vivo protective dose was determined against Pseudomonas aeruginosa UI-18. after subcutaneous administration; format: functional; conditions: sc, read-out: PD50; method in brief: as §2
[23] = system: Pseudomonas aeruginosa; test: In vivo protective dose was determined against Pseudomonas aeruginosa UI-18. after peroral administration; format: functional; conditions: po, read-out: PD50; method in brief: as §2
[24] = system: Streptococcus pneumoniae; test: In vivo protective dose was determined against Streptococcus pneumoniae SV-1 after subcutaneous administration; conditions: sc, read-out: PD50

Row | SMILES | MIC [1] [µg/mL] | minimum concentration for gyrase-mediated DNA cleavage [2] [µg/mL] | MIC [3] [µg/mL] | MIC [4] [µg/mL] | ED50 [5] [mg/kg] | ED50 [6] [mg/kg] | MIC [8] [µg/mL] | MIC [9] [µg/mL] | MIC [10] [µg/mL] | MIC [11] [µg/mL] | MIC [12] [µg/mL] | MIC [13] [µg/mL] | MIC [15] [µg/mL] | other results
1 | CN1CCC2(CCN(c3c(F)cc4c(=O)c(C(=O)O)cn(C5CC5)c4c3F)C2)C1 (stereo not drawn) | 0.25 (≈ 0.62 µM) | 0.5 | 0.05 (≈ 0.124 µM) | 0.1 (≈ 0.248 µM) | 5 | 2 | 0.05 (≈ 0.124 µM) | 0.013 (≈ 0.0322 µM) | 0.2 (≈ 0.496 µM) | 0.05 (≈ 0.124 µM) | 0.05 (≈ 0.124 µM) | 0.1 (≈ 0.248 µM) |  | MIC [7]: 0.8 µg/mL (≈ 1.98 µM)
2 | CCN1CCC2(CCN(c3nc4c(cc3F)c(=O)c(C(=O)O)cn4CC)C2)C1 (stereo not drawn) | 0.4 (≈ 1.03 µM) |  | 1.6 (≈ 4.12 µM) | 0.4 (≈ 1.03 µM) | 10.3 | 15 | 1.6 (≈ 4.12 µM) | 0.2 (≈ 0.515 µM) | 6.3 (≈ 16.2 µM) | 0.4 (≈ 1.03 µM) | 1.6 (≈ 4.12 µM) | 0.8 (≈ 2.06 µM) | 3.1 (≈ 7.98 µM) | MIC [14]: 5 µg/mL (≈ 12.9 µM)
3 | CCn1cc(C(=O)O)c(=O)c2cc(F)c(N3CCCC4(CCCNC4)C3)c(F)c21 (stereo not drawn) | 3.1 (≈ 7.65 µM) | 7.5 | 3.1 (≈ 7.65 µM) | 6.3 (≈ 15.5 µM) |  |  | 6.3 (≈ 15.5 µM) | 0.4 (≈ 0.987 µM) | 25 (≈ 61.7 µM) | 3.1 (≈ 7.65 µM) | 6.3 (≈ 15.5 µM) |  | 12.5 (≈ 30.8 µM) | MIC [16]: 3.1 µg/mL (≈ 7.65 µM)
4 | CCn1cc(C(=O)O)c(=O)c2cc(F)c(N3CCC4(CCN(C)C4)C3)nc21 (stereo not drawn) | 0.1 (≈ 0.267 µM) | 10 | 0.4 (≈ 1.07 µM) | 0.4 (≈ 1.07 µM) | 11.4 | 4.4 | 0.4 (≈ 1.07 µM) | 0.025 (≈ 0.0668 µM) | 1.6 (≈ 4.27 µM) | 0.1 (≈ 0.267 µM) | 0.8 (≈ 2.14 µM) | 0.2 (≈ 0.534 µM) | 1.6 (≈ 4.27 µM) | ED50 [17]: 30 mg/kg; ED50 [18]: 13 mg/kg; ED50 [19]: 8.5 mg/kg; ED50 [20]: 27 mg/kg; ED50 [21]: 3.6 mg/kg; ED50 [22]: 58 mg/kg; ED50 [23]: 200 mg/kg; ED50 [24]: 16 mg/kg
